In the RNAGym collection of RNA variant scans (doi:10.1126/science.aae0568):
This sample holds only a part of the variants without activity.

B1: tRNA (parent)
chain: GUUCCGUUGGCGUAAUGGUAACGCGUCUCCCUCCUAAGGAGAAGACUGCGGGUUCGAGUCCCGUACGGAACG

Variants of: B1
Test: yeast fitness relative to wild type (ratio to wild type); higher = fitter; tRNA-Arg(CCU), competitive growth, 37 C, YPD
In short: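 Changes in genotype frequencies gave Darwinian fitness relative to wild type. Frequencies were read by 100-nucleotide paired-end sequencing of gene amplicons before and after pooled Saccharomyces cerevisiae strains, carrying tRNA-Arg(CCU) gene variants at the native locus, were competed in YPD at 37°C for 24 hours in six replicates. A genotype was kept only with ≥ 100 starting reads, and estimates < 0.5 were set to 0.5.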

| Variant | yeast fitness |
| --- | --- |
| GUUCCGUUGGCGUAAUGGUAACGAGGCUCCCUCCUAAGGAGACGACUGCGGGUUCGAGUCCCGUACGGAGCG [C24A U26G A43C A70G] | ≤ 0.5 |
| GUUCCGUUGGCGUAAUGGUAACGGGUCUCCCUCCUGAGGAGAAGACUGCGGGUUCGAGUCCCGUUCGCAACG [C24G A36G A65U G68C] | ≤ 0.5 |
| GUUCCGUUGGCGUAAUGGUAACGAGUCUCCCCCCUAAGGAGAAGACUGCGGGUUCGAGUCCUGUACGGAACG [C24A U32C C62U] | ≤ 0.5 |
| GUUCCGUUGGCGUAAUGGUAACGAGUCUCCCUCCUAAGGAGAAGACUGCGGGUUCGAGACUCGUACGGAACG [C24A U59A C61U] | 0.567 |
| GUUCCGUUGGCGUAAUGGUAACGGGUCUCCCUCCUAGGGAGAAGACUGCGGGUUCGAGACCCGUACAGAACG [C24G A37G U59A G67A] | 0.548 |
| GUUCCGUUGGCGUAAUGGUAACGAGUCUGCCUCCUAAGGAGACGACUGCGGGUUCGAGUCCCGUACGGACCG [C24A C29G A43C A70C] | ≤ 0.5 |
| GUUCCGUUGGCGUAAUGGUAACGAGCCUCCCUCCUAAGGAGAAGACUGCGGGUUCGAGUCCCGUACGGAACG [C24A U26C] | 0.678 |
| GUUCCGUUGGCGUAAUGGUAACGAGUAACCCUCCUAAGGAGAAGACUGCGGGUUGGAGUCCCGUACGGAACG [C24A C27A U28A C55G] | ≤ 0.5 |
| GUUCCGUUGGCGUAAUGGUAACGGGUCUCCCUCCUUCGGAGAAGACUGCGGGUUCGAGUCCCGUCCGGAACG [C24G A36U A37C A65C] | ≤ 0.5 |
| GUUCCGUUGGCGUAAUGGUAACGAGUCUCCCUCCUAAGGAGAAGACUGCGGGUUCGAGUUCCGUACGGAACG [C24A C60U] | 0.543 |
| GUUCCGUUGGCGUAAUGGUAACGAGUCUCCCUACUAAGGAGAAGAUUGCGGGUUCGAGUCCCGUACGGAACG [C24A C33A C46U] | 0.534 |
| GUUCCGUUGGCGUAAUGGUAACGGGUCUCCCUCCUGAGGAGAAGACUGCGGGUUGGAGUCCCGUACGGAACG [C24G A36G C55G] | ≤ 0.5 |
| GUUCCGUUGGCGUAAUGGUAACGAGUCUCCCUCCUAAGGGGAAGACUGCGGGUUCGAGUCCCGUAUGGAACG [C24A A40G C66U] | ≤ 0.5 |
| GUUCCGUUGGCGUAAUGGUAACGGGUCUCCCUCCUAAGGAGAAGACUGCGGGUUCGCGUCUCGUACGGAACG [C24G A57C C61U] | ≤ 0.5 |
| GUUCCGUUGGCGUAAUGGUAACGGGUCUCCCUCCUAAGGUGAAGACUGCGGGUUCGAGUCCCGUACGGAACG [C24G A40U] | 0.542 |
| GUUCCGUUGGCGUAAUGGUAACGAGUCUCCCUCCUAAGGAGAAGACUGCGGGUUCGAGUCCAGUACGGAACG [C24A C62A] | 0.598 |
| GUUCCGUUGGCGUAAUGGUAACGGGUCUCCCUCCUAAGGGGAAGACUGCGGGUUCGAGUCCCGUAUGGAACG [C24G A40G C66U] | 0.515 |
| GUUCCGUUGGCGUAAUGGUAACGAGUCUCCCUCCUAAGGAGAAGACUGCGGGUUCGAGGCCUGUACGGAACG [C24A U59G C62U] | ≤ 0.5 |
| GUUCCGUUGGCGUAAUGGUAACGGGUCUCCCUCCUACGGAGAAGACUGUGGGUUCGAGUCCCGUACGGAACG [C24G A37C C49U] | ≤ 0.5 |

| Variant | yeast fitness |
| --- | --- |
| GUUCCGUUGGCGUAAUGGUAACGAGUCUCCCUCCUUAGGAGAAGACUGCGGGUUAGAGUCCCGUAUGGAACG [C24A A36U C55A C66U] | ≤ 0.5 |
| GUUCCGUUGGCGUAAUGGUAACGAGUCUCCCUCCUAAGGAGAAGACUGCGAGUUCGAGUCCCGUACGGAACG [C24A G51A] | 0.53 |
| GUUCCGUUGGCGUAAUGGUAACGAGUCUCCCUCCUAAGGAGACGACUGCGGGUUCGAGUCCCGUACGGUACG [C24A A43C A69U] | ≤ 0.5 |
| GUUCCGUUGGCGUAAUGGUAACGAGUCUCCCUCCUAAGGAGAAGACUGCGGGUUCGAGUCCCCUACGGCACG [C24A G63C A69C] | 0.621 |
| GUUCCGUUGGCGUAAUGGUAACGAGUCUCCCUCCUAAGGAGAAGACUGCGGGUUCGAGUUGCGUACAGAACG [C24A C60U C61G G67A] | 0.614 |
| GUUCCGUUGGCGUAAUGGUAACGAGUCUCCCUGCUAAGGCGAAGACUGCGGGUUUGAGUCCCGUACGGAACG [C24A C33G A40C C55U] | 0.888 |
| GUUCCGUUGGCGUAAUGGUAACGAGUCUCCCUCCUAAGGAGAAGGCUGCGGGUUCGUGUCCUGUACGGAACG [C24A A45G A57U C62U] | ≤ 0.5 |
| GUUCCGUUGGCGUAAUGGUAACGGGUCUCCCUCCUAAGGAGGAGACUGCGGGUUGGAGUCCCGUACGGAACG [C24G A42G C55G] | ≤ 0.5 |
| GUUCCGUUGGCGUAAUGGUAACGGGUCUCCCUCCUAAGGAGAAGUCUGCGGGUACGAGUCCCGUACGGAACG [C24G A45U U54A] | ≤ 0.5 |
| GUUCCGUUGGCGUAAUGGUAACGAGACUCCCUCCUAAGGAGAAGACUGCGGGUUAGAGUCCCGUAUGGAACG [C24A U26A C55A C66U] | ≤ 0.5 |
| GUUCCGUUGGCGUAAUGGUAACGGGUCUCCCUCCUAGGGAGAAGACUGCGGGUUCGAGACCAGUACAGAACG [C24G A37G U59A C62A G67A] | ≤ 0.5 |
| GUUCCGUUGGCGUAAUGGUAACGGGUCUCCCUCCUAUGGAGAAGACUGUGGGUUCGAGACCCGUACGGAACG [C24G A37U C49U U59A] | ≤ 0.5 |
| GUUCCGUUGGCGUAAUGGUAACGAGUCUCCUUCCUAAGGAGAAGACUGCGAGUUCGAGUCCAGUACGGAACG [C24A C31U G51A C62A] | ≤ 0.5 |
| GUUCCGUUGGCGUAAUGGUAACGAGUCUCCCUCCUAAGAAGAAGACUGCGGGUUCGAGUCCCGUACGGAACG [C24A G39A] | 0.66 |
| GUUCCGUUGGCGUAAUGGUAACGAGUUUCCCUCCUAAGGUGAAGACUGCGGGUUCGCGUCCCGUACGGAACG [C24A C27U A40U A57C] | 0.512 |
| GUUCCGUUGGCGUAAUGGUAACGAGUCUCCCUCCUAAGGCGAAGACUGCGGGUUCGAGUCCCGUACGGCACG [C24A A40C A69C] | ≤ 0.5 |
| GUUCCGUUGGCGUAAUGGUAACGAGUCUCCCUCCUAAGGAGAAGACUGCGGAUUCGAGUCCCGUACGGAACG [C24A G52A] | 0.752 |
| GUUCCGUUGGCGUAAUGGUAACGAGUCUCUCUCCUAAGGAGAAGACUGCGGGUUCGAGUCCCGUACGGAACG [C24A C30U] | 0.538 |
